Compound activity as filed in PubChem.
Shown are actives, neighbours in structure and some others; about 1.6% of the full set was active somewhere.
NR2E3 ag-1: activates human photoreceptor nuclear receptor NR2E3; Q9Y5X4; GST-NR2E3/biotin-RetCOR TR-FRET, 1536-well; inhibition of corepressor binding, % at 4.78 µM; actives 0.12% (n = 320,000);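 active means percent inhibition above the cutoff of mean plus 3 SD of all tested compounds, set per screening campaign, cut at about 20% in these data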;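 further: 0% = DMSO wells and 100% = biotin wells as full block of FRET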
Target sequence (Q9Y5X4 whole entry, looked up): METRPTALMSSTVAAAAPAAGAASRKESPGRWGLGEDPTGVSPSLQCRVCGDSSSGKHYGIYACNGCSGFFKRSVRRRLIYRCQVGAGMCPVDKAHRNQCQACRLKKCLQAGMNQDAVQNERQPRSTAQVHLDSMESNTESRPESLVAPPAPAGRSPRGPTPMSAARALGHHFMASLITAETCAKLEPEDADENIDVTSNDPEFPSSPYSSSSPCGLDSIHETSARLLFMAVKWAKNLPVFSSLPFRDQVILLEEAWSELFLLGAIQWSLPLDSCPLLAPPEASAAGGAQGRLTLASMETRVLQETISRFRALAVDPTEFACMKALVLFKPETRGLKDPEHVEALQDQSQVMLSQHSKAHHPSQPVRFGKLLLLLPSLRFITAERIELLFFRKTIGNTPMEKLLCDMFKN
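system = GST-tagged NR2E3 plus biotinylated RetCOR corepressor | input = 1.35 nM GST-NR2E3 | also added = 7 nM biotin-RetCOR | schedule = 5 h incubation at 4 °C | measured by = TR-FRET with europium anti-GST and streptavidin-D2, 340 nm excitation | read-out = percent loss of FRET ratio relative to control wells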
Rev-erbA mod: modulators of human Rev-erb alpha DNA binding; P20393; Rev-erbα–FITC-DNA binding, fluorescence polarization, 90 min; activity, % at 10 µM; actives 0.79% (n = 370,000); AID 1259318;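 active means activity above about 14%, limit read from the data; passing the limit was not always enough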;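 further: 0% = DMSO wells with 35 nM protein and 100% = DMSO wells with 750 nM protein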
PKA-R2B act: activates the human PKA-R2B holoenzyme complex. P22694+P31323. PKA-R2B holoenzyme dissociation, Cy5-IP20 fluorescence polarization; R2B truncated from residue 108, S112A mutant; 0% DMSO only, 100% 113 µM cGMP. activation, % at 11.4 µM. actives 0.079% (n = 340,000);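 active means activation above a cutoff set at the mean over all compounds plus 3 SD, cut at about 18% in these data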;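 further: higher means more holoenzyme dissociation and a rise in polarization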
PKA-R1A activ: activators of PKA-R1A complex | PKA-R1A dissociation, Cy5-IP20 fluorescence polarization; scaled: DMSO 0%, 113 µM cGMP 100% | AID 504707 | actives 0.083% (n = 340,000) | activation, % at 11.4 µM;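 active means percent activation above the mean of all tested compounds plus 3 SD, cut at about 19% in these data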;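 further: higher means more PKAc released from R1A so a rise in polarization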
PG9 binder: small molecules binding HIV-1 gp120 antibody PG9; TR-FRET gp120-PG9 antibody binding; inhibition, % at 6.7 µM; actives 0.43% (n = 360,000); in the data active means inhibition above about 8.5%
NR2E3 ag-2: activates human NR2E3 receptor. Q9Y5X4. CHO-S Gal4-NCOR/VP16-NR2E3 two-hybrid, luciferase. inhibition of corepressor binding, % at 3.98 µM. actives 0.35% (n = 360,000). AID 602229;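 active means inhibition above the mean of all tested compounds plus 3 SD, cut at about 70% in these data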;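 further: 0% = DMSO with NR2E3 transfected cells and 100% = cells lacking NR2E3 construct; higher means lower luciferase signal from less NR2E3 corepressor binding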
NR1D1 mod conf: Rev-erb alpha (human) modulation, hit confirmation | actives 61% (n = 3,000) | activation, % at 25 µM | Rev-erb alpha FITC-DNA binding, fluorescence polarization, 90 min | shares compounds with Rev-erbA mod;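 active means activation at or above a set limit, or at least 3 SD above the negative control mean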;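 further: 0% = 35 nM protein with DMSO and 100% = 750 nM protein high control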
RORg DNA counter: affects RORgamma DNA binding in a Rev-erb alpha counter-screen. shares compounds with Rev-erbA mod. purified RORgamma protein-FITC-DNA binding, fluorescence polarization. IC50, µM. actives 8% (n = 910);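 active means Compounds whose fitted half-maximal concentration for disrupting protein-DNA binding is below 10 micromolar; the record names Rev-erb in its text, so the target is in doubt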
Numbers without * were called inactive.

What do the screens show for `CCCCNC(=O)c1nn2c(C(F)(F)F)cc(-c3ccc(OC)cc3)nc2c1Br`?
NR2E3 ag-1: -1; Rev-erbA mod: 48*; PKA-R2B act: -6; PKA-R1A activ: -3; PG9 binder: -1; NR2E3 ag-2: -13; NR1D1 mod conf: 9

How did O=C(CSc1nnc2ccc(-c3ccccn3)nn12)Nc1cccc(F)c1 do in these assays?
Rev-erbA mod: 22*; PKA-R2B act: -7; PKA-R1A activ: 11; PG9 binder: 1; NR2E3 ag-2: 21; NR1D1 mod conf: 16*

How did COc1ccc(N/C=C2\C(=O)c3c(sc(C)c3C)N(C)S2(=O)=O)cc1 do in these assays?
NR2E3 ag-1: -1; Rev-erbA mod: 78*; PKA-R2B act: 6; PKA-R1A activ: 8; PG9 binder: -1; NR2E3 ag-2: -16; NR1D1 mod conf: 5

Results for CN(CCCOC(=O)c1occ2ccccc12)C1CN(Cc2cn(Cc3ccccc3Cl)nn2)S(=O)(=O)C1 (configuration not stated) ?
Rev-erbA mod: 3

Results for Cc1ccc(Cl)cc1N1CCN(Cc2nc3c(c(=O)[nH]c(=O)n3C)n2Cc2ccccc2F)CC1 ?
NR2E3 ag-1: -2; Rev-erbA mod: 29*; PKA-R2B act: -2; PKA-R1A activ: -4; PG9 binder: -3; NR2E3 ag-2: -34; NR1D1 mod conf: 19*

Results for COc1ccc(C(=O)c2ccc(N3CCN(C(=O)c4ccc(F)cc4)CC3)c(F)c2)cc1Br ?
NR2E3 ag-1: 2; Rev-erbA mod: 28*; PKA-R2B act: 5; PKA-R1A activ: -17; PG9 binder: 1; NR2E3 ag-2: 19; NR1D1 mod conf: 24*

What do the screens show for `O=C(CCc1ccccc1)N[C@H]1[C@H](OC(=O)c2cnccn2)CCC[C@]12C(=O)N(Cc1ccccc1)c1ccccc12`?
Rev-erbA mod: 8

What do the screens show for `CCOc1ccccc1NC(=O)Cn1cnc2c(nnn2-c2cccc(OC)c2)c1=O`?
NR2E3 ag-1: -2; Rev-erbA mod: 12; PKA-R2B act: -6; PKA-R1A activ: 1; PG9 binder: 1; NR2E3 ag-2: -14

How did COc1ccc(-c2noc(COc3ccc(C)c(C)c3)n2)cc1OC do in these assays?
NR2E3 ag-1: -2; Rev-erbA mod: -2; PKA-R2B act: -3; PKA-R1A activ: -4; PG9 binder: 1; NR2E3 ag-2: -21

Results for CCOC(=O)c1cccc(NC(=O)CN(C)S(=O)(=O)c2ccc(Br)s2)c1 ?
Rev-erbA mod: 2

What do the screens show for `Cc1cc(Br)cn2c(Cc3ccccc3C(F)(F)F)c(-c3cccc(Cl)c3)nc12`?
Rev-erbA mod: 24*; PG9 binder: 1; NR1D1 mod conf: 0

What do the screens show for `Cc1cn2c(N)c(C=C3C=C(Cl)C(=O)C(Cl)=C3)c(=O)nc2s1`?
Rev-erbA mod: 26*; PKA-R2B act: -1; PKA-R1A activ: 0; PG9 binder: 1; NR2E3 ag-2: -9; NR1D1 mod conf: 12

Results for O=S(=O)(Nc1c(S(=O)(=O)c2ccccc2)c2nc3ccccc3nc2n1C1CCCCC1)c1ccccc1 ?
NR2E3 ag-1: 2; Rev-erbA mod: 4; PKA-R2B act: 6; PKA-R1A activ: 8; PG9 binder: 5; NR2E3 ag-2: -7

How did CC(SCc1ccccc1)C(=O)Nc1ccc(F)cc1 (configuration not stated) do in these assays?
NR2E3 ag-1: -1; Rev-erbA mod: 1; PKA-R2B act: -2; PKA-R1A activ: -6; PG9 binder: 2; NR2E3 ag-2: -7

How did O=C(CSc1nc2c(c(C(F)(F)F)n1)CCc1ccccc1-2)NCc1ccccc1 do in these assays?
NR2E3 ag-1: -1; Rev-erbA mod: 97*; PKA-R2B act: -4; PKA-R1A activ: -1; PG9 binder: 0; NR2E3 ag-2: -15; NR1D1 mod conf: 40*; RORg DNA counter: inactive
